Screening results as filed in PubChem.
Shown are actives, neighbours in structure and some others; about 1.9% of the full set was active somewhere.
M4 ag – CHRM4 agonism in calcium assay; 360,000 tested, 0.14% active; P08173; CHO-K1 hM4/Gqi5, Fluo-8 calcium fluorescence; vehicle 0%, full acetylcholine response 100%; activation, % at 3 µM;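 active means activation above the run mean over all test wells plus 3 SD, cut at about 32% in these data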;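 further: peak over basal fluorescence ratio per well then scaled between controls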
CHRM4 PAM – CHRM4 positive allosteric modulation; P08173; CHO-K1 hM4/Gqi5, Fluo-8 calcium fluorescence, ACh EC20; 0% = ACh EC20, 100% = maximal ACh; activation, % at 3 µM; 360,000 tested, 0.4% active;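 active means activation above its plate's cutoff, the mean activation of sample wells plus 3 SD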
M5 PAM – potentiates acetylcholine response at human M5 receptor; P08912; CHO-K1 hM5, Fluo-8 calcium, ACh EC20 PAM; 0% = ACh EC20, 100% = ACh EC100; activation, % at 3 µM; 360,000 tested, 0.3% active; AID 624038;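 active means activation above the run cutoff, the mean activation of all test compounds plus 3 SD, cut at about 18% in these data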
Target sequence (P08912 whole entry, looked up): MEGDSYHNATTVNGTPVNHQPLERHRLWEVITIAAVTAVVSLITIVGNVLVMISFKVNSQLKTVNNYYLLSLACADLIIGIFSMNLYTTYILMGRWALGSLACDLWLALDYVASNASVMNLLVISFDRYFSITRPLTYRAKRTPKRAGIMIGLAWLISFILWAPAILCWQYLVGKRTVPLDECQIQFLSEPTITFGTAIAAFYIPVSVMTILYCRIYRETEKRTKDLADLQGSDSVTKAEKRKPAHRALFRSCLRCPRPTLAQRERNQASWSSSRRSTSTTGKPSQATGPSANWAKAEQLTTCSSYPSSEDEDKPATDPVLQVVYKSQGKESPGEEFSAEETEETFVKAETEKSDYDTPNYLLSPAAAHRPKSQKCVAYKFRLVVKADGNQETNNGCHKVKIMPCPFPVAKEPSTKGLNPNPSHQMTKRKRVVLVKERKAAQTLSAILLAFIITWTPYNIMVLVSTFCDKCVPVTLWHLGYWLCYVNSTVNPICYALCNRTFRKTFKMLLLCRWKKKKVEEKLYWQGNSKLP
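Replicates: One well per compound, no replicates | System: Human M5 receptor in CHO-K1 cells | Benchmarks: Low control EC20 acetylcholine (0%), high control EC100 acetylcholine (100%) | Probe or stimulus: Acetylcholine, EC20 level | Times: Fluo-8 loading 80 min at 37 °C plus 30 min room temperature | Signal: Intracellular calcium via Fluo-8 fluorescence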
CHRM5 antagonist – blocks acetylcholine activation of human M5 receptor; CHO-hM5 cells, Fluo-8 calcium fluorescence, ACh EC80; inhibition, % at 3 µM; P08912; 360,000 tested, 0.59% active;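 active means inhibition above a per-plate cutoff, the mean of that plate's test compounds plus 3 SD, cut at about 27% in these data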
M5 ag – CHRM5 agonism in calcium assay; activation, % at 3 µM; CHO-K1 hM5 cells, Fluo-8 calcium fluorescence; 0% DMSO wells, 100% maximal acetylcholine response; 360,000 tested, 0.19% active; P08912;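 active means activation above the run's mean over test compounds plus 3 SD, cut at about 23% in these data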;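 further: signal is peak over basal fluorescence ratio across the kinetic read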
M4 antag – antagonists of human muscarinic M4 receptor (CHRM4). P08173. CHO-hM4 cells, ACh EC80, Fluo-8 calcium fluorescence. inhibition, % at 3 µM. 360,000 tested, 0.73% active;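 active means inhibition above its plate's cutoff, the mean inhibition of sample wells plus 3 SD, cut at about 27% in these data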
Hits are given with their value.

Results for CN1C(=O)/C(=C/c2ccccc2Cl)Sc2ccc(C(=O)N3CCCC3)cc21 ?
M4 ag: inactive; CHRM4 PAM: inactive; M5 PAM: inactive; CHRM5 antagonist: inactive; M5 ag: inactive; M4 antag: inactive

How did C/C(=N\OCc1ccc(C#N)cc1)c1ccc(S(=O)(=O)N(C)C)cc1 do in these assays?
M4 ag: inactive; CHRM4 PAM: inactive; M5 PAM: inactive; CHRM5 antagonist: 28; M5 ag: inactive; M4 antag: inactive

What do the screens show for `Cc1ccc(Sc2c([N+](=O)[O-])c(C)nn2C)cc1`?
M4 ag: inactive; CHRM4 PAM: inactive; M5 PAM: inactive; CHRM5 antagonist: 28; M5 ag: inactive; M4 antag: 63

How did O=C(N/N=C/c1ccco1)C1CC1(c1ccccc1)c1ccccc1 (stereo not drawn) do in these assays?
M4 ag: inactive; CHRM4 PAM: inactive; M5 PAM: inactive; CHRM5 antagonist: inactive; M5 ag: inactive; M4 antag: 28.4

Results for COCCNC(=O)c1cc(-c2ccccc2)sc1N ?
M4 ag: inactive; CHRM4 PAM: inactive; M5 PAM: inactive; CHRM5 antagonist: inactive; M5 ag: inactive; M4 antag: inactive

Results for Cc1cc(C)c(NC(=O)CN(C)C(=O)c2ccc(OCc3ccccc3)cc2)c(C)c1 ?
M4 ag: inactive; CHRM4 PAM: inactive; M5 PAM: inactive; CHRM5 antagonist: inactive; M5 ag: inactive; M4 antag: inactive

How did NC(=O)CC1(c2ccccc2)CCCCC1 do in these assays?
M4 ag: inactive; CHRM4 PAM: inactive; M5 PAM: inactive; CHRM5 antagonist: inactive; M5 ag: inactive; M4 antag: inactive

How did CCCCNc1c(-c2ccc(SC(C)CC)c(OC)c2)nc2ccc(Cl)cn12 (stereo not drawn) do in these assays?
M4 ag: inactive; CHRM4 PAM: inactive; M5 PAM: inactive; CHRM5 antagonist: inactive; M5 ag: inactive; M4 antag: 35

Results for CC(=O)c1sc2nc(-c3ccccc3)cc(C)c2c1N ?
M4 ag: inactive; CHRM4 PAM: 42.4; M5 PAM: inactive; CHRM5 antagonist: inactive; M5 ag: inactive; M4 antag: inactive

Results for CC[C@H](C)[C@H](NS(=O)(=O)c1ccc(C)cc1)C(=O)N1CCC(C(=O)N[C@H](C(=O)O)C(C)C)CC1 ?
M4 ag: inactive; CHRM4 PAM: inactive; M5 PAM: 19.7; CHRM5 antagonist: inactive; M5 ag: inactive; M4 antag: inactive

How did CCc1nc2ccc(C(=O)NCCOc3ccc(OC)cc3)cn2c1N(C)CCCc1ccccc1 do in these assays?
M4 ag: inactive; CHRM4 PAM: inactive; M5 PAM: inactive; CHRM5 antagonist: inactive; M5 ag: inactive; M4 antag: inactive

What do the screens show for `COc1ccccc1NS(=O)(=O)c1cccc(-n2c(O)c(C=Nc3ccccc3C(=O)O)c3ccccc3c2=O)c1`?
M4 ag: inactive; CHRM4 PAM: 36; M5 PAM: inactive; CHRM5 antagonist: inactive; M5 ag: inactive; M4 antag: inactive

How did Cc1ccc2nc(C)cc(C(=O)NC3CCCCCC3)c2c1 do in these assays?
M4 ag: inactive; CHRM4 PAM: 25; M5 PAM: inactive; CHRM5 antagonist: inactive; M5 ag: inactive; M4 antag: inactive

Results for CC[n+]1ccccc1/C=C1\Sc2ccc(C)cc2N1C ?
M4 ag: inactive; CHRM4 PAM: inactive; M5 PAM: inactive; CHRM5 antagonist: inactive; M5 ag: inactive; M4 antag: inactive

What do the screens show for `Cc1ccnc(NC(=O)CCC(=O)N(CC(=O)NCc2ccc(F)cc2)Cc2ccccc2)c1`?
M4 ag: inactive; CHRM4 PAM: inactive; M5 PAM: inactive; CHRM5 antagonist: inactive; M5 ag: inactive; M4 antag: inactive

How did Cc1cc(/C=C2\C(=N)N3N=C(c4ccco4)SC3=NC2=O)c(C)n1Cc1ccccc1 do in these assays?
M4 ag: inactive; CHRM4 PAM: inactive; M5 PAM: inactive; CHRM5 antagonist: inactive; M5 ag: inactive; M4 antag: inactive

Results for CN(C)CCNc1ccc2ncn3c4ccc(O)cc4c(=O)c1c23 ?
M4 ag: inactive; CHRM4 PAM: inactive; M5 PAM: inactive; CHRM5 antagonist: inactive; M5 ag: inactive; M4 antag: inactive

What do the screens show for `Cc1noc(NS(=O)(=O)c2ccc(NC(=O)c3ccc(Cl)c(S(=O)(=O)N(C)c4ccccc4)c3)cc2)c1C`?
M4 ag: inactive; CHRM4 PAM: inactive; M5 PAM: inactive; CHRM5 antagonist: inactive; M5 ag: inactive; M4 antag: inactive

Results for Cc1[nH]c2ccccc2c1C1=CC(=O)C=CC1=O ?
M4 ag: inactive; CHRM4 PAM: inactive; M5 PAM: inactive; CHRM5 antagonist: inactive; M5 ag: inactive; M4 antag: 45.2

Results for COc1ccc([C@@H]2C[C@H]3[C@@H](CN2S(=O)(=O)c2ccccc2)C(=O)C[C@@H](c2cccc4ccccc24)N3S(=O)(=O)c2ccc(C)cc2)cc1 ?
M4 ag: inactive; CHRM4 PAM: inactive; M5 PAM: inactive; CHRM5 antagonist: inactive; M5 ag: inactive; M4 antag: inactive

What do the screens show for `CC1(C)C[C@H]2C3=CCC4[C@@]5(C)CC[C@H](O[C@@H]6O[C@H](C(=O)O)[C@@H](O)[C@H](O)[C@H]6O)[C@@](C)(CO)C5CC[C@@]4(C)[C@]3(C)C[C@H](O)[C@@]2(CO)[C@@H](O)[C@@H]1O` (stereo partly drawn)?
M4 ag: inactive; CHRM4 PAM: inactive; M5 PAM: inactive; CHRM5 antagonist: inactive; M5 ag: inactive; M4 antag: inactive

How did Cc1noc(C)c1CSCC(=O)N1CCN(c2ccc([N+](=O)[O-])cc2)CC1 do in these assays?
M4 ag: inactive; CHRM4 PAM: inactive; M5 PAM: inactive; CHRM5 antagonist: 28.6; M5 ag: inactive; M4 antag: inactive

What do the screens show for `COc1ccc(C(=O)NNC(=S)NC(=O)c2ccc(OC)cc2)cc1`?
M4 ag: 54; CHRM4 PAM: inactive; M5 PAM: inactive; CHRM5 antagonist: inactive; M5 ag: inactive; M4 antag: inactive

How did CC(C)C[C@H]1CN=C(Nc2ccccc2)N1CCc1ccc(F)cc1 do in these assays?
M4 ag: 115; CHRM4 PAM: inactive; M5 PAM: inactive; CHRM5 antagonist: inactive; M5 ag: 64; M4 antag: 47

How did Cc1ccc(S(=O)(=O)NCc2ccccc2)cc1C(=O)NCC1CCCO1 (stereo not drawn) do in these assays?
M4 ag: inactive; CHRM4 PAM: inactive; M5 PAM: inactive; CHRM5 antagonist: inactive; M5 ag: inactive; M4 antag: inactive

How did Cc1ccc(Cn2c(N/N=C/c3ccncc3)nc3c2c(=O)n(C)c(=O)n3C)cc1 do in these assays?
M4 ag: inactive; CHRM4 PAM: inactive; M5 PAM: inactive; CHRM5 antagonist: inactive; M5 ag: inactive; M4 antag: inactive

What do the screens show for `Cc1ccc(/C=N/N2CCN(Cc3ccccc3)CC2)o1`?
M4 ag: inactive; CHRM4 PAM: inactive; M5 PAM: inactive; CHRM5 antagonist: inactive; M5 ag: inactive; M4 antag: inactive

Results for C=CCNC(=O)C1CC(=O)N(c2ccc(OCC(=O)Nc3ccc(Cl)cc3)cc2)C1 (stereo not drawn) ?
M4 ag: inactive; CHRM4 PAM: inactive; M5 PAM: inactive; CHRM5 antagonist: inactive; M5 ag: inactive; M4 antag: inactive
